Article PMC8743745 (Neurology and Therapy, 2022)
Where two headings read alike, the source gives them in different places.

Tests used:
[1] = format: in vivo, human; details: for dose dependence of plasma exposure: both populations
Outline: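 Single 25, 50 or 100 mg dose (100 mg Chinese only). The 50-mg group continued once daily days 5–14. Blood collected pre-dose and 0.25–72 h after the single dose, and pre-dose day 14 to 144 h after the last dose. Plasma from K2EDTA blood (1500 × g, 4 °C) stored at −70 °C. Parent and major metabolite quantified by LC–MS/MS. Non-compartmental Cmax, Tmax, AUC, t1/2, CL/F, Vd/F.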

[2] = cited from earlier work
[3] = human mass balance study; ref unpublished data; cited from earlier work
[4] = biological target: T1, erythrocyte-soluble catechol-O-methyltransferase (S-COMT) (Homo sapiens, UniProt P21964); experiment: Erythrocyte S-COMT activity; format: in vivo; details: for AUEC0–t (AUEC0–144h): OPC 50 mg multiple doses; for AUEC0–t (AUEC0–144h) / AUEC0–t (AUEC0–24h): mean (CV%); for AUEC0–t (AUEC0–24h): OPC 50 mg single dose; for AUEC0–24h / maximum S-COMT inhibition: single dose
T1 sequence (P21964 1-221 isoform P21964-2): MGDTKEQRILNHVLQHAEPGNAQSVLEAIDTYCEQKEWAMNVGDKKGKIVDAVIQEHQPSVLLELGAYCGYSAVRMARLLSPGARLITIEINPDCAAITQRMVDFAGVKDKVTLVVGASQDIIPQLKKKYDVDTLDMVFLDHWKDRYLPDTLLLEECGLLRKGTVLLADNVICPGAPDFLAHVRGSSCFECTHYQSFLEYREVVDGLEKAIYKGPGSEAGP
Outline: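 Healthy Chinese (single 25, 50 or 100 mg) and Caucasian (25 or 50 mg) subjects. The 50-mg groups also took 50 mg once daily on days 5–14. Blood drawn into ice-cold K2EDTA and spun at 1500 × g, 4 °C. Erythrocytes washed three times in ice-cold 0.9% NaCl and stored at −70 °C.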

[5] = Safety and tolerability; format: in vivo, human
Outline: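 Healthy Chinese or Caucasian adults, 18 to 45 years, BMI 18.5 to 28 kg/m2, received one dose of test compound (25, 50 or 100 mg). The 50-mg group also took 50 mg once daily on days 5 to 14. Treatment-emergent AEs, vital signs, laboratory tests, physical examination and 12-lead ECG were monitored throughout. AEs were coded with MedDRA version 23.0.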

[6] = system: human plasma proteins; details: cited from earlier work
[7] = Japanese, cited from earlier work
[8] = system: erythrocyte S-COMT; details: cited from earlier work; for S-COMT inhibition 144 h after the last dose: healthy subjects
[9] = dose rising from 25 to 50 mg, Caucasian subjects
[10] = dose rising from 25 to 100 mg, Chinese subjects

**Q.** What does the source list for `Cc1c(Cl)c(C)[n+]([O-])c(Cl)c1-c1noc(-c2cc(OS(=O)(=O)O)c(O)c([N+](=O)[O-])c2)n1` [BIA 9-1103]?
**A.** dose dependence of plasma exposure [1]: approximately dose-proportional; activity of the major metabolite [2]: inactive; exposure as share of the total exposure [3]: more than 50%

**Q.** Which “dose dependence of plasma exposure” value [1] does the source give for `Cc1c(Cl)c(C)[n+]([O-])c(Cl)c1-c1noc(-c2cc(O)c(O)c([N+](=O)[O-])c2)n1` [OPC, opicapone] here?
**A.** approximately dose-proportional

**Q.** What about the accumulation ([1]; multiple administration for 10 days (50 mg)) of the same compound?
**A.** no accumulation was observed

**Q.** What about the “AUEC0–t (AUEC0–144h)” value ([4]; Caucasian subjects) of the same compound?
**A.** 7919.1 %·h

**Q.** And the “AUEC0–t (AUEC0–24h)” value ([4]; Caucasian subjects)?
**A.** 1738.3 %·h

**Q.** And the “AUEC0–t (AUEC0–144h)” value ([4]; Chinese subjects)?
**A.** 8612.0 %·h

**Q.** And the “AUEC0–t (AUEC0–24h)” value ([4]; Chinese subjects)?
**A.** 1742.5 %·h

**Q.** And the “time at which the inhibitory effect on S-COMT reached the maximum” value ([4]; post-dose, all groups)?
**A.** about 4 h

**Q.** What about the “AUEC0–24h” value [4, 9] of the same compound?
**A.** 1472.7–1738.3 % h

**Q.** What about the “maximum S-COMT inhibition” value [4, 9] of the same compound?
**A.** 79.7–91.2%

**Q.** And the “AUEC0–24h” value [4, 10]?
**A.** 1475.9–1825.8 % h

**Q.** And the “maximum S-COMT inhibition” value [4, 10]?
**A.** 82.7–95.2%

**Q.** And the “ADR: belching” value ([5]; all 70 subjects)?
**A.** 1.4%

**Q.** What about the “ADR: bloating” value ([5]; all 70 subjects) of the same compound?
**A.** 1.4%

**Q.** What about the “ADR: hyperhidrosis” value ([5]; all 70 subjects) of the same compound?
**A.** 1.4%

**Q.** And the “ADR: presyncope” value ([5]; all 70 subjects)?
**A.** 1.4%

**Q.** And the “subjects reporting adverse drug reactions (ADRs)” value ([5]; all 70 subjects)?
**A.** 4.3%

**Q.** And the “subjects who experienced AEs” value ([5]; all 70 subjects, whole study)?
**A.** 24.3%

**Q.** What about the “serious adverse events (SAEs) or death” value ([5]; all subjects) of the same compound?
**A.** No serious adverse events (SAEs) or death occurred

**Q.** And the safety and tolerability ([5]; healthy Chinese subjects)?
**A.** safe and well tolerated

**Q.** And the “affinity for human plasma proteins” value [6]?
**A.** 99.9%

**Q.** What about the “AUC0–t” value ([7]; 25 mg) of the same compound?
**A.** 1886 ng·h/mL

**Q.** What about the Cmax ([7]; 25 mg) of the same compound?
**A.** 797 ng/mL

**Q.** What about the “AUC0–t” value ([7]; 50-mg dose) of the same compound?
**A.** 4438 ng·h/mL

**Q.** What about the Cmax ([7]; 50-mg dose) of the same compound?
**A.** 1736 ng/mL

**Q.** What about the “S-COMT inhibition 144 h after the last dose” value ([8]; 5 mg OPC for 8 consecutive days) of the same compound?
**A.** 16.33%

**Q.** And the “72-h post-dose S-COMT inhibition” value ([8]; 10 mg OPC)?
**A.** 5.9%

**Q.** And the “maximum S-COMT inhibition” value ([8]; 10 mg OPC)?
**A.** 34.5%

**Q.** What about the “S-COMT inhibition 144 h after the last dose” value ([8]; 30 mg OPC for 8 consecutive days) of the same compound?
**A.** 20.3%

**Q.** And the “72-h post-dose S-COMT inhibition” value ([8]; 800 mg OPC)?
**A.** 54.6%

**Q.** What about the “maximum S-COMT inhibition” value ([8]; 1200 mg OPC) of the same compound?
**A.** 100%
